Source: ChEMBL document CHEMBL1139183, “Potent and selective xanthine-based inhibitors of phosphodiesterase 5” (Bioorg Med Chem Lett, 2007)

Tests used:
[1] = Inhibition of bovine PDE6 by [3H]cGMP scintillation proximity assay; design: species or system Bos taurus
[2] = molecular target: cGMP-specific 3',5'-cyclic phosphodiesterase (Homo sapiens, UniProt O76074); assay: Inhibition of human platelet PDE5 by [3H]cGMP scintillation proximity assay
Phosphodiesterase 3 = Phosphodiesterase 3 (Homo sapiens, UniProt Q14432+Q13370); assay: Inhibition of human platelet PDE3 by [3H]cGMP scintillation proximity assay
[3] = Inhibition of bovine PDE1 by [3H]cGMP scintillation proximity assay; design: species or system Bos taurus
[4] = Half life in dog at 0.2 mg/kg, iv; type: ADME, organism-based, Canis lupus familiaris; design: dose 0.2 mg/kg, route intravenous; conditions: in vivo
How it was run: (§1)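 Dog pharmacokinetics: clearance, half-life and Vss came from IV dosing. Bioavailability came from oral dosing at 2.5 mg/kg. Values are means ± SEM.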

[5] = Clearance in iv dosed dog; type: ADME, organism-based, Canis lupus familiaris; conditions: in vivo; how it was run: as §1
[6] = Oral bioavailability in dog at 2.5 mg/kg; type: ADME, organism-based, Canis lupus familiaris; conditions: in vivo; how it was run: as §1
[7] = Intrinsic clearance in rat microsomes; type: ADME, Microsome
[8] = Bioavailability in rat at 3.3 mg/kg, intraduodenally; type: ADME, organism-based; conditions: in vivo
How it was run: (§2)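 Rat pharmacokinetics: IV bolus at 0.8 mg/kg gave clearance, half-life and Vss. […] Values are means ± SEM.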

[9] = Clearance in rat at 0.8 mg/kg, iv; type: ADME, organism-based; design: dose 0.8 mg/kg, route intravenous; conditions: in vivo; how it was run: as §2
[10] = Half life in rat at 0.8 mg/kg, iv; type: ADME, organism-based; design: dose 0.8 mg/kg, route intravenous; conditions: in vivo; how it was run: as §2
[11] = Volume of distribution at steady state in rat; type: ADME, organism-based; conditions: in vivo, read-out: Vdss; how it was run: as §2
[12] = Volume of distribution at steady state in dog; type: ADME, organism-based, Canis lupus familiaris; conditions: in vivo, read-out: Vdss; how it was run: as §1
[13] = Intrinsic clearance in dog microsomes; type: ADME, Canis lupus familiaris, Liver, Microsome
Adenosine receptor A1 = molecular target: T1, Adenosine receptor A1 (Homo sapiens, UniProt P30542); assay: Inhibition of adenosine A1 receptor
T1 sequence (P30542 whole entry): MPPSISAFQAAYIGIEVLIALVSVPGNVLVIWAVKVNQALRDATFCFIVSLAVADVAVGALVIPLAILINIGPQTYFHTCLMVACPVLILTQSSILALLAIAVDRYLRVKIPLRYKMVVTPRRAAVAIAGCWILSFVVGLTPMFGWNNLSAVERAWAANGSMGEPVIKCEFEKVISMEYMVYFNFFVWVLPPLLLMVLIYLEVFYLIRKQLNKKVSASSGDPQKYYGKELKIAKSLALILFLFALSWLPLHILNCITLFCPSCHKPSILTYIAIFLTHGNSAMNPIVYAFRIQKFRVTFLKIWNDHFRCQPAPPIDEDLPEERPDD
How it was run: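 Binding was profiled in a contract Spectrum Screen panel of 111 receptors. Adenosine A1 activity was reported as Ki.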

[14] = Intrinsic clearance in human microsomes; type: ADME, Microsome
[15] = Inhibition of adenosine transporter; design: species or system Homo sapiens
[16] = Permeability from apical to basolateral side of Caco-2 cell membrane; type: ADME, cell-based; conditions: human
[17] = molecular target: 3',5'-cyclic-AMP phosphodiesterase 4D (Homo sapiens, UniProt Q08499); assay: Inhibition of human recombinant PDE4D by […] scintillation proximity assay
[18] = molecular target: 3',5'-cyclic-AMP phosphodiesterase 4B (Homo sapiens, UniProt Q07343); assay: Inhibition of human recombinant PDE4B by […] scintillation proximity assay
[19] = molecular target: High affinity 3',5'-cyclic-AMP phosphodiesterase 7A (Homo sapiens, UniProt Q13946); assay: Inhibition of human recombinant PDE7A by […] scintillation proximity assay
[20] = molecular target: cGMP-dependent 3',5'-cyclic phosphodiesterase (Homo sapiens, UniProt O00408); assay: Inhibition of human platelet PDE2 by [3H]cGMP scintillation proximity assay
Sequence of cGMP-dependent 3',5'-cyclic phosphodiesterase (O00408 whole entry): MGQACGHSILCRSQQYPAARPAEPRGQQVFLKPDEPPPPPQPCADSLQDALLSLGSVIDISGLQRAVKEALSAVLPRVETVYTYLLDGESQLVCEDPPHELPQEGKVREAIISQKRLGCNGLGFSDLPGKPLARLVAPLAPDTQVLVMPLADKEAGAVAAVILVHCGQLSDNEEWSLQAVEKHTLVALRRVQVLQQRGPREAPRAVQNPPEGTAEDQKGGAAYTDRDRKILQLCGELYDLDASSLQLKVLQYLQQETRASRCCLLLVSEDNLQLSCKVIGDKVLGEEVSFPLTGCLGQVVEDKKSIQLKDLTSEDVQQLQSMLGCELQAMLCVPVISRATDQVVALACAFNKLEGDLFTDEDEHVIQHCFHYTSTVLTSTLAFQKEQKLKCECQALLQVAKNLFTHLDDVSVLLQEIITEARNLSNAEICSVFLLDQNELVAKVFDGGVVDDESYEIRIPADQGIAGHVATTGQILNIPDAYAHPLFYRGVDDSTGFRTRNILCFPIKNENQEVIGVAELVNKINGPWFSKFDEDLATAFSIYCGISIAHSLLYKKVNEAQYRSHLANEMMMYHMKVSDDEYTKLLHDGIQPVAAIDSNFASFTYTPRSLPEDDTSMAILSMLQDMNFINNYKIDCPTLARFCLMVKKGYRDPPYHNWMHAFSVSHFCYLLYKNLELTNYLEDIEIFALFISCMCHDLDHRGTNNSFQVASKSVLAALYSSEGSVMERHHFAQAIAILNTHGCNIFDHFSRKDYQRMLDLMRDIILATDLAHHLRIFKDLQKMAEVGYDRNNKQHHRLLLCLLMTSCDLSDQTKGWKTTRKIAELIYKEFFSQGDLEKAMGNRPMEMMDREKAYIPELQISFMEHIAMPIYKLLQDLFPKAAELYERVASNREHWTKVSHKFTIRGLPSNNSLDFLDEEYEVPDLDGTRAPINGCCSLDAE

Sequence of High affinity 3',5'-cyclic-AMP phosphodiesterase 7A (Q13946 whole entry): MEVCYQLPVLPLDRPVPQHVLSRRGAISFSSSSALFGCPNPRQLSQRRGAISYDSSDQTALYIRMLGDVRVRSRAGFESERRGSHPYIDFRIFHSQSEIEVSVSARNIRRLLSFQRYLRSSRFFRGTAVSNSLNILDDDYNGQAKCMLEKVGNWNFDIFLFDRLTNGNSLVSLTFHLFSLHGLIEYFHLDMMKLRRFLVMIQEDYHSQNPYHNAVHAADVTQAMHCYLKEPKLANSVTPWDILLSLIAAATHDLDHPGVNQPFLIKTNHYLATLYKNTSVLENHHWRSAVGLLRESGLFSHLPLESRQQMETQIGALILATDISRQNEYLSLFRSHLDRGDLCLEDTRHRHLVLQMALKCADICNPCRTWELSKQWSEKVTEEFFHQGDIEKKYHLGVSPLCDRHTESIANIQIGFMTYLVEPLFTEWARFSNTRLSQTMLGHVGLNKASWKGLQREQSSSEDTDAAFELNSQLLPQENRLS
Sequence of 3',5'-cyclic-AMP phosphodiesterase 4D (Q08499 whole entry): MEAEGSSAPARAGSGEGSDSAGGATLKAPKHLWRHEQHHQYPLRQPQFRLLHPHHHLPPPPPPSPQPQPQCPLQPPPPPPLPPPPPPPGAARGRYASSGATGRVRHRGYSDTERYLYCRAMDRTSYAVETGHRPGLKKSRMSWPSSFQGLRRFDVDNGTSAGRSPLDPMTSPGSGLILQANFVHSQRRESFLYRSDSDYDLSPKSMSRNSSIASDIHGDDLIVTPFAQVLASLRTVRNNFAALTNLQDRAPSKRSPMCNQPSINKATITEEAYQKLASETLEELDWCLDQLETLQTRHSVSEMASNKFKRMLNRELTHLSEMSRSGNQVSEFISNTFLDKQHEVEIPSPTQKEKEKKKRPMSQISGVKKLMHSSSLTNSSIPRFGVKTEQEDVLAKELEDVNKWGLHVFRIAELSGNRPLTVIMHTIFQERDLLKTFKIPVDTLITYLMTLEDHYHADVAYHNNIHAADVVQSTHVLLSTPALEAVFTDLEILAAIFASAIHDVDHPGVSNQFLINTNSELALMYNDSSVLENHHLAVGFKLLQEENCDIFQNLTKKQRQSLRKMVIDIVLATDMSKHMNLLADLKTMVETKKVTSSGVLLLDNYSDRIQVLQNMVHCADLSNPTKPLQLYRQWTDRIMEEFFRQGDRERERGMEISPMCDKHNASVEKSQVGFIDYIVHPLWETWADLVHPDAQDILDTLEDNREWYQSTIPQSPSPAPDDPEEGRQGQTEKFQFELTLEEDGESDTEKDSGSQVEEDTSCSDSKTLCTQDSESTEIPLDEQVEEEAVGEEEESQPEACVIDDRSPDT
Sequence of 3',5'-cyclic-AMP phosphodiesterase 4B (Q07343 whole entry): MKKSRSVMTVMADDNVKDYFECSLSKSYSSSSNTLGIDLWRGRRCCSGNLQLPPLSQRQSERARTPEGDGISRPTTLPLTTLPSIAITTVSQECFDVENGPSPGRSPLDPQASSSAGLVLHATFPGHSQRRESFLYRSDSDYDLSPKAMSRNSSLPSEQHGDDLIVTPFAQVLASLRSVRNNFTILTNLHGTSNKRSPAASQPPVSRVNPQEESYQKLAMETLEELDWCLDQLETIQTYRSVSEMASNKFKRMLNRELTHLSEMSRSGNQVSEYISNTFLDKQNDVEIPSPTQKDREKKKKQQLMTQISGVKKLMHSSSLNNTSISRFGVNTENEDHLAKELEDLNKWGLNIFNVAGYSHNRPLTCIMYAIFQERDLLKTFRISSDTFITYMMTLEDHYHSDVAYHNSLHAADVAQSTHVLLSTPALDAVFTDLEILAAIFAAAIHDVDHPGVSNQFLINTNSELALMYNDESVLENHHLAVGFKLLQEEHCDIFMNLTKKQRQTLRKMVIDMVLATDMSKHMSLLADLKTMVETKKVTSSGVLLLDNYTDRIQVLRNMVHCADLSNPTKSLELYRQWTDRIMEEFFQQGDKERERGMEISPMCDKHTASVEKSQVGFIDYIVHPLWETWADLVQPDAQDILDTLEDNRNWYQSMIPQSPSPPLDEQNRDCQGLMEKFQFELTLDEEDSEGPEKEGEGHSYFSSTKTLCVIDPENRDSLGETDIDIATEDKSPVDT

Row | Compound | IC50 [1] | IC50 [2] | IC50 (Phosphodiesterase 3) | IC50 [3] | also measured
1 | COc1cc2cnc(C)c(Cc3nc4c([nH]3)c(=O)n(C)c(=O)n4CC(C)C)c2cc1OC | 525 nM | 26 nM | – | – | –
2 | C=C(C)Cn1c(=O)n(C)c(=O)c2[nH]c(Cc3cncc4cc(OC)c(OC)cc34)nc21 | 333 nM | 30 nM | – | – | –
3 | CC(C)Cn1c(=O)n(C)c(=O)c2[nH]c(CC3CC4CCC3C4)nc21 (stereo unspecified) | 65 nM | 25 nM | – | – | –
4 | CC(C)Cn1c(=O)n(C)c(=O)c2[nH]c(Cc3cncc4cc5c(cc34)OCO5)nc21 | – | 10000 nM | – | – | –
5 | COc1cc2cncc(Cc3nc4c(c(=O)n(C)c(=O)n4CC(C)C)n3C)c2cc1OC | – | 553 nM | – | – | –
6 | COc1cc2cncc(Cc3nc4c([nH]3)c(=O)n(C)c(=O)n4CC(C)CO)c2cc1OC (racemic) | 363 nM | 6 nM | 2710 nM | 670 nM | –
7 | CC(C)Cn1c(=O)n(C)c(=O)c2[nH]c(Cc3cncc4ccccc34)nc21 | 857 nM | 34 nM | 1850 nM | 7290 nM | –
8 | COc1cc2cncc(Cc3nc4c([nH]3)c(=O)n(C)c(=O)n4Cc3ccc(NS(=O)(=O)C(C)C)cc3)c2cc1OC | 399 nM | 5 nM | 3130 nM | 3440 nM | –
9 | COc1cc2cncc(Cc3nc4c([nH]3)c(=O)n(C)c(=O)n4CC3CCCCC3)c2cc1OC | 1130 nM | 28 nM | – | – | –
10 | COc1cc2cncc(Cc3nc4c([nH]3)c(=O)n(C)c(=O)n4CC3CC3)c2cc1OC | 823 nM | 20 nM | 1640 nM | 1320 nM | –
11 | COc1ccc2cncc(Cc3nc4c([nH]3)c(=O)n(C)c(=O)n4CC(C)C)c2c1 [listing 1 of 2 here] | 180 nM | – | 2220 nM | 2850 nM | half-life [4]: 63.4 min; clearance [5]: 28.7 mL/min/kg; bioavailability [6]: 103%; clearance [7]: 162 µL/min/mg; bioavailability [8]: 1%; clearance [9]: 118 mL/min/kg; half-life [10]: 21 min; Vd [11]: 2.9 L/kg; Vd [12]: 2.1 L/kg; clearance [13]: 6 µL/min/mg; Ki (Adenosine receptor A1): 2300 nM; clearance [14]: 4 µL/min/mg; Ki [15]: 2800 nM; Papp A→B [16]: 13.8 ×10⁻⁶ cm/s
12 | COc1cc2c(Cc3nc4c([nH]3)c(=O)n(C)c(=O)n4CC(C)C)cnc(C)c2cc1OC | 226 nM | 2 nM | 42 nM | 72 nM | Papp A→B [16]: 0.9 ×10⁻⁶ cm/s
13 | COc1ccc(Cn2c(=O)n(C)c(=O)c3[nH]c(Cc4cncc5cc(OC)c(OC)cc45)nc32)cc1OC | 1820 nM | 33 nM | – | 3910 nM | –
14 | COc1ccc2c(Cc3nc4c([nH]3)c(=O)n(C)c(=O)n4CC(C)C)cncc2c1 | 247 nM | 51 nM | – | – | –
15 | COc1cc2cncc(Cc3nc4c([nH]3)c(=O)n(CC(C)C)c(=O)n4CC(C)C)c2cc1OC | – | 462 nM | – | – | –
16 | COc1cc2cncc(Cc3nc4c([nH]3)c(=O)n(C)c(=O)n4CC(C)C)c2cc1OC | 389 nM | 9 nM | 299 nM | 417 nM | Papp A→B [16]: 31.8 ×10⁻⁶ cm/s
17 | COc1cc2cncc(C(C)c3nc4c([nH]3)c(=O)n(C)c(=O)n4CC(C)C)c2cc1OC (stereo unspecified) | – | 94 nM | – | – | –
18 | COc1cc2cncc(Cc3nc4c([nH]3)c(=O)n(C)c(=O)n4CC(C)(C)C)c2cc1OC | 294 nM | 8 nM | 1060 nM | 2790 nM | Papp A→B [16]: 23.4 ×10⁻⁶ cm/s
19 | COc1ccc2cncc(Cc3nc4c([nH]3)c(=O)n(C)c(=O)n4CC(C)C)c2c1 [listing 2 of 2 here] | – | – | – | – | IC50 [17]: > 10000 nM; IC50 [18]: > 10000 nM; IC50 [19]: > 10000 nM; IC50 [20]: 4600 nM
20 | COc1cc2cncc(Cc3nc4c([nH]3)c(=O)n(C)c(=O)n4Cc3ccc(NC(C)=O)cc3)c2cc1OC | 471 nM | 42 nM | – | – | –
